In paper PMC10948974 (Nature chemical biology, 2023):

Columns and labels:
[1] = molecular target: 14–3–3–NL + MEK1 + BRAF-R509H (Homo sapiens, UniProt Q02750); experiment: 14–3–3–NL NanoBRET assay with dimer mutant BRAF-R509H; format: binding; settings: 14–3–3–NL–Tram-bo assay configuration
[2] = molecular target: 14–3–3–NL + MEK1 + KSR1-R665H (Homo sapiens, UniProt Q02750); experiment: 14–3–3–NL NanoBRET assay with dimer mutant KSR1-R665H; format: binding; settings: 14–3–3–NL–Tram-bo assay configuration
MEK1–BRAF = MEK1–BRAF (Homo sapiens, UniProt Q02750); experiment: Co-IP of MEK1 and FLAG-tagged BRAF from treated HEK293T cells; format: cell-based; settings: 1 μM compound, 24 h
Procedure, shortened: (§1)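 HEK293T cells (350,000/well) were transfected 24 h after seeding using Fugene HD. FLAG-BRAF or FLAG-KSR1 was given at 1 μg ml−1 for FLAG pulldown, or 0.5 μg ml−1 for endogenous MEK1 pulldown, each with 9 μg ml−1 carrier DNA. After 24 h, cells got 1 μM compound (0.1% DMSO) for 24 h. 100 μg of lysate was captured on anti-FLAG, anti-MEK1 or normal IgG beads (1 h, 4 °C), then eluted and western blotted for BRAF, MEK1 and FLAG.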

MEK1–KSR1 = MEK1–KSR1 (Homo sapiens, UniProt Q02750); experiment: Co-IP of MEK1 and FLAG-tagged KSR1 from treated HEK293T cells; format: cell-based; settings: 1 μM compound, 24 h
Procedure, shortened: as §1

[3] = molecular target: 14–3–3–NL + MEK1 + CRAF-R401H (Homo sapiens, UniProt Q02750); experiment: 14–3–3–NL NanoBRET assay with dimer mutant CRAF-R401H; format: binding; settings: 14–3–3–NL–Tram-bo assay configuration
MEK1–NL + BRAF-V600E = MEK1–NL + BRAF-V600E (Homo sapiens, UniProt Q02750); experiment: MEK1–NL NanoBRET coexpression assay with BRAF-V600E; format: binding; settings: 1 μM Tram-bo

Molecule	change in potency, BRAF-R509H versus BRAF [1]	change in potency, KSR1-R665H versus KSR1 [2]	effect on MEK1–BRAF interaction (co-IP) (MEK1–BRAF)	effect on MEK1–KSR1 interaction (co-IP) (MEK1–KSR1)	change in potency, CRAF-R401H versus CRAF [3]	decrease in potency (calculated Ki) with BRAF-V600E versus WT BRAF (MEK1–NL + BRAF-V600E)
O=C(c1ccc(F)c(F)c1Nc1ccc(I)cc1F)N1CC(O)([C@@H]2CCCCN2)C1 [cobimetinib]	significant increase in potency	decrease in potency	–	–	–	–
CC(=O)Nc1cccc(-n2c(=O)n(C3CC3)c(=O)c3c(Nc4ccc(I)cc4F)n(C)c(=O)c(C)c32)c1 [trametinib]	insensitive	small but significant decrease in potency	specifically reduced	–	–	–
trametiglue	insensitive	decrease in potency	stabilized	stabilized	decrease in potency	–
CNS(=O)(=O)Nc1nccc(Cc2c(C)c3ccc(Oc4ncccn4)cc3oc2=O)c1F [CH5126766]	insensitive	–	stabilized	stabilized	–	~ 100 fold
